From ChEMBL document CHEMBL1153899, “Discovery of benzothiazole derivatives as efficacious and enterocyte-specific MTP inhibitors” (Bioorg Med Chem Lett, 2009)
Activity calls are given as the source filed them. The rule behind the calls is not given here.

Tests used:
[1] = Cmax in Sprague-Dawley rat at 1 mg/kg, iv; format: ADME, organism-based; set-up: dose 1 mg/kg, route intravenous; details: in vivo
[2] = AUC (0 to infinity) in Sprague-Dawley rat at 1 mg/kg, iv; format: ADME, organism-based; set-up: time infinity, dose 1 mg/kg, route intravenous; details: plasma
[3] = Cmax in Sprague-Dawley rat at 3 mg/kg, po; format: ADME, organism-based; set-up: dose 3 mg/kg, route oral; details: in vivo
[4] = Tmax in Sprague-Dawley rat at 3 mg/kg, po; format: ADME, organism-based; set-up: dose 3 mg/kg, route oral; details: in vivo
Summary of the method: (§1)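 Rats dosed orally at 3 mg/kg; Cmax, Tmax, oral half-life and AUC determined from plasma, and oral bioavailability (%F) calculated against the 1 mg/kg IV bolus.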

[5] = Half life in Sprague-Dawley rat at 3 mg/kg, po; format: ADME, organism-based; set-up: dose 3 mg/kg, route oral; details: in vivo
[6] = AUC (0 to infinity) in Sprague-Dawley rat at 3 mg/kg, po; format: ADME, organism-based; set-up: dose 3 mg/kg, route oral, time infinity; details: plasma
[7] = Oral bioavailability in Sprague-Dawley rat at 3 mg/kg; format: ADME, organism-based; details: in vivo; summary of the method: as §1
[8] = AUC (0 to infinity) in Sprague-Dawley rat plasma at 3 mg/kg, po; format: ADME, organism-based; set-up: time infinity, dose 3 mg/kg, route oral
Summary of the method: (§2)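 Dose-proportionality PK in Sprague–Dawley rats (n = 3) given single oral doses of 3, 10, 30 or 100 mg/kg. Liver and plasma were sampled at 0.5, 1, 2, 4 and 8 h and assayed for drug concentration to derive Cmax, AUC(0–∞) and T1/2.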

[9] = AUC (0 to infinity) in Sprague-Dawley rat plasma at 10 mg/kg, po; format: ADME, organism-based; set-up: time infinity, dose 10 mg/kg, route oral; summary of the method: as §2
[10] = AUC (0 to infinity) in Sprague-Dawley rat plasma at 30 mg/kg, po; format: ADME, organism-based; set-up: time infinity, dose 30 mg/kg, route oral; summary of the method: as §2
[11] = AUC (0 to infinity) in Sprague-Dawley rat plasma at 100 mg/kg, po; format: ADME, organism-based; set-up: time infinity, dose 100 mg/kg, route oral; summary of the method: as §2
[12] = Cmax in Sprague-Dawley rat plasma at 3 mg/kg, po; format: ADME, organism-based; set-up: dose 3 mg/kg, route oral; summary of the method: as §2
[13] = Cmax in Sprague-Dawley rat plasma at 10 mg/kg, po; format: ADME, organism-based; set-up: dose 10 mg/kg, route oral; summary of the method: as §2
[14] = Cmax in Sprague-Dawley rat plasma at 30 mg/kg, po; format: ADME, organism-based; set-up: dose 30 mg/kg, route oral; summary of the method: as §2
[15] = Cmax in Sprague-Dawley rat plasma at 100 mg/kg, po; format: ADME, organism-based; set-up: dose 100 mg/kg, route oral; summary of the method: as §2
[16] = Half life in Sprague-Dawley rat plasma at 3 mg/kg, po; format: ADME, organism-based; set-up: dose 3 mg/kg, route oral; summary of the method: as §2
[17] = Half life in Sprague-Dawley rat plasma at 10 mg/kg, po; format: ADME, organism-based; set-up: dose 10 mg/kg, route oral; summary of the method: as §2
[18] = Half life in Sprague-Dawley rat plasma at 30 mg/kg, po; format: ADME, organism-based; set-up: dose 30 mg/kg, route oral; summary of the method: as §2
[19] = Half life in Sprague-Dawley rat plasma at 100 mg/kg, po; format: ADME, organism-based; set-up: dose 100 mg/kg, route oral; summary of the method: as §2
[20] = AUC (0 to infinity) in Sprague-Dawley rat liver at 3 mg/kg, po; format: ADME, organism-based; set-up: time infinity, dose 3 mg/kg, route oral; summary of the method: as §2
[21] = AUC (0 to infinity) in Sprague-Dawley rat liver at 10 mg/kg, po; format: ADME, organism-based; set-up: time infinity, dose 10 mg/kg, route oral; summary of the method: as §2
[22] = AUC (0 to infinity) in Sprague-Dawley rat liver at 30 mg/kg, po; format: ADME, organism-based; set-up: dose 30 mg/kg, route oral, time infinity; summary of the method: as §2
[23] = AUC (0 to infinity) in Sprague-Dawley rat liver at 100 mg/kg, po; format: ADME, organism-based; set-up: time infinity, dose 100 mg/kg, route oral; summary of the method: as §2
[24] = Cmax in Sprague-Dawley rat liver at 3 mg/kg, po; format: ADME, organism-based; set-up: dose 3 mg/kg, route oral; summary of the method: as §2
[25] = Cmax in Sprague-Dawley rat liver at 10 mg/kg, po; format: ADME, organism-based; set-up: dose 10 mg/kg, route oral; summary of the method: as §2
[26] = Cmax in Sprague-Dawley rat liver at 30 mg/kg, po; format: ADME, organism-based; set-up: dose 30 mg/kg, route oral; summary of the method: as §2
[27] = Cmax in Sprague-Dawley rat liver at 100 mg/kg, po; format: ADME, organism-based; set-up: dose 100 mg/kg, route oral; summary of the method: as §2
[28] = Half life in Sprague-Dawley rat liver at 3 mg/kg, po; format: ADME, organism-based; set-up: dose 3 mg/kg, route oral; summary of the method: as §2
Mus musculus = experiment: Decrease in total food intake in 28-day diet-induced obesity C57BL/6 mouse model at 1 to 3 mg/kg, po daily for 4 weeks measured on day 4

CC(C)c1ccc(-c2ccccc2C(=O)Nc2ccc3nc(C(=O)N[C@H](C(=O)N(C)Cc4ccc(F)cc4)c4ccccc4)sc3c2)cc1
Cmax [1]: 5980 ng/mL
AUC(0-inf) [2]: 976 ng·h/mL
Cmax [3]: 22.2 ng/mL
Tmax [4]: 0.5 h
half-life [5]: 2.13 h
AUC(0-inf) [6]: 40.8 ng·h/mL
bioavailability [7]: 1.29%
AUC(0-inf) [8]: 109 ng·h/mL
AUC(0-inf) [9]: 224 ng·h/mL
AUC(0-inf) [10]: 510 ng·h/mL
AUC(0-inf) [11]: 598 ng·h/mL
Cmax [12]: 35 ng/mL
Cmax [13]: 58 ng/mL
Cmax [14]: 49.5 ng/mL
Cmax [15]: 69.5 ng/mL
half-life [16]: 2.42 h
half-life [17]: 7.91 h
half-life [18]: 10.4 h
half-life [19]: 5.44 h
AUC(0-inf) [20]: 1220 ng·h/mL
AUC(0-inf) [21]: 2640 ng·h/mL
AUC(0-inf) [22]: 3030 ng·h/mL
AUC(0-inf) [23]: 1780 ng·h/mL
Cmax [24]: 57 µg/kg
Cmax [25]: 90.1 µg/kg
Cmax [26]: 73.1 µg/kg
Cmax [27]: 84 µg/kg
half-life [28]: 10.7 h
Activity (Mus musculus): Active
